# Screening results (PubChem)
# Only some compounds are listed: those with a hit (about 1.9% of all), similar ones and a draw of the others.
# XiGFP reactiv: activators of inactive X chromosome reactivation, primary screen, imaging, XiGFP fibroblasts, GFP high-content imaging, set 2; hit rate 0.055% among 360,000; XiGFP mouse fibroblasts, % GFP-positive cells imaging, 3 d; cells co-treated with 5-aza-dC sensitizer; scaled so ellipticine positive control = 100%; AID 743238, 2013; activation, % at 7.58 µM;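 active = mean normalized replicate activation at least 10% and every replicate at or above 10%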;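 note: 0% = median of on-plate neutral control wells and 100% = ellipticine 6 µM median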
#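 Material: SV40-immortalized XiGFP fibroblast cells, line 68-5-11 | Buffer or medium: DMEM containing 5-aza-dC | Dosing: One concentration, pinned | Times: 3 d treatment, 15 min room-temperature fixation | Controls: Ellipticine 6 µM positive control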
# ABHD5-PLIN5 inh: ABHD5-PLIN5 interaction inhibitors, primary screen, cell lysate, split luciferase complementation, luminescence. Perilipin-5 (Homo sapiens) + 1-acylglycerol-3-phosphate O-acyltransferase ABHD5 (Homo …. Split G. princeps luciferase complementation, 4 h. inhibition, % at 4 µM. hit rate 0.78% among 360,000. AID 602281, 2012;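 active = inhibition above the mean inhibition across every tested compound plus 3 SD, cut at about 22% in these data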;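 note: 0% = DMSO only wells and the 100% control is not disclosed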
# Target sequence (Q00G26 whole entry, looked up): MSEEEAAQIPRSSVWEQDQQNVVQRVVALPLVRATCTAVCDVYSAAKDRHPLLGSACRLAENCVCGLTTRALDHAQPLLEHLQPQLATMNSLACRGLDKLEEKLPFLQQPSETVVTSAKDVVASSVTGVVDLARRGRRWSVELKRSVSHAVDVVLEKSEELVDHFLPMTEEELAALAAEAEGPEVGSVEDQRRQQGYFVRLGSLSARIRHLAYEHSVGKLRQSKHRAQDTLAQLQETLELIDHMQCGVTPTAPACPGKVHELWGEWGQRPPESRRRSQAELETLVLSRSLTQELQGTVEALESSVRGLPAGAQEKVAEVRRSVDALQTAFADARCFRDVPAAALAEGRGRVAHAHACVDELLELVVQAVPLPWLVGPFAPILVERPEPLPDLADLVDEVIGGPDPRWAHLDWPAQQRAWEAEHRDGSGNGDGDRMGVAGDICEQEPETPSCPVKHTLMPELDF
# Target sequence (Q8WTS1 whole entry, looked up): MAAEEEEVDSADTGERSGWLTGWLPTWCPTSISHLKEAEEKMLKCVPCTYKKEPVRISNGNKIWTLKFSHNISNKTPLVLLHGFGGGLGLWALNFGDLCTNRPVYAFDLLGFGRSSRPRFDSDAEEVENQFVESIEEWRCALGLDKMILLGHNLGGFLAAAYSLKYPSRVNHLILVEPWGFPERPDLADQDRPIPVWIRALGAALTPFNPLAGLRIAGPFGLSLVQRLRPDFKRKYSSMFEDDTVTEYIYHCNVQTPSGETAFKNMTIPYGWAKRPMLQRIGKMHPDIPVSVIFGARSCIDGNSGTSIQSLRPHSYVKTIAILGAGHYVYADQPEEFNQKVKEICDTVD
# Rpn11 inh: Rpn11 (PSMD14) deubiquitinase inhibitors, primary screen, biochemical, fluorescence polarization, uHTS; human 26S proteasome, Ub4-pepOG fluorescence polarization; 20S core pre-blocked with epoxomicin; inhibition, % at 20 µM; hit rate 0.59% among 360,000; AID 588493, 2011;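 active = inhibition at 20 µM, scaled to each plate's controls, above about 33%, limit read from the data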
# NadD inh: inhibitors of S. aureus NadD, primary screen, biochemical, colorimetric, uHTS | Nicotinate-nucleotide adenylyltransferase NadD (Staphylococcus aureus N315) | purified NadD enzyme, colorimetric absorbance read-out | inhibition, % at 20 µM | hit rate 0.78% among 360,000 | AID 602399, 2012; in the data active = inhibition above about 26%
# Rin1-Abl PPI inh: inhibitors of Rin1-Abl protein binding, primary screen, biochemical, TR-FRET; inhibition, % at 7.35 µM; hit rate 0.4% among 360,000; in the data active = inhibition above about 5%, passing the limit was not always enough
# The depositor's hits bear a star; x = no result shown; ! = not active in a repeat.
SMILES,XiGFP reactiv,ABHD5-PLIN5 inh,Rpn11 inh,NadD inh,Rin1-Abl PPI inh
O=c1[nH]c(/C=C\c2cccnc2)c([N+](=O)[O-])c(=O)[nH]1,0,5,-6,5,1
COC(=O)[C@]1(C)CCC[C@@]2(C)C3CC[C@@]4(C)C[C@]3(CCC21)CC(=O)N4 (stereo partly drawn),0,-6,-5,-4,7
CCNC(=S)N(CCc1c(C)[nH]c2ccc(Cl)cc12)Cc1ccco1,0,8,4,-7,1
O=C1CCNc2cc3ccccc3cc21,x,-6,-39,31*,0
O=C1/C(=C/c2ccccc2)Nc2ccccc21,x,-6,x,-4,-3
Cc1ccc(/C=C2\SC(=S)N(CCC(=O)NNC(=O)c3ccccc3O)C2=O)cc1,0,-3,-6,38*,-2
CS(=O)(=O)Nc1ccc2c(c1)[C@@H]1C[C@H](CC(=O)NCC(F)(F)F)O[C@@H](CO)[C@@H]1O2,0,x,x,x,x
CCOC(=O)C1=C(Cc2ccc(F)cc2)C(=O)c2ccccc2C1=O,x,47*,9,3,3
Cc1ccc(NC(=O)c2ccc(Cl)c(N3C(=O)C=CC3=O)c2)cc1,x,39*,19,5,1
CCCNC(=O)C[C@@H]1CC[C@@H]2[C@H](COC[C@H](O)CN2Cc2ccc(Cl)c(Cl)c2)O1,0,x,x,x,x
CCN(CC)c1ccc(-c2nn3c(-c4n[nH]c5c4CCC5)nnc3s2)cc1,x,9,37,54*,-3
CCOC(=O)/C(C#N)=C\C=C1C=CN(C)C=C1,x,5,x,3,-27
C[C@H](CO)N1C[C@H](C)[C@H](CN(C)C(=O)Nc2ccc(F)cc2)Oc2c(NC(=O)c3nc4ccccc4s3)cccc2C1=O,0,x,x,x,x
COc1ccc2c3c(n(C)c2c1)[C@@H](CO)N(C(=O)C1CCCC1)CC31CN(C(=O)Nc2cccc(F)c2)C1,0,x,x,x,x
CCN1CCN(Cc2ccc(NC(=O)c3cc(NC(=O)C(=O)c4c[nH]c5ccccc45)cc(OC)c3)cc2C(F)(F)F)CC1,0,22*!,5,23,-1
COc1ccccc1C(CNC(=O)c1cccc(S(=O)(=O)N2c3ccccc3CC2C)c1)N(C)C (stereo not drawn),0,23*,-6,1,-1
Cc1ccc(S(=O)(=O)Nc2ccc3c(c2)C(=O)N([C@@H](C)CO)C[C@@H](C)[C@@H](CN(C)S(=O)(=O)c2ccc(C)cc2)OCCCC[C@H](C)O3)cc1,0,x,x,x,x
C[C@H](CO)N1C[C@H](C)[C@H](CN(C)S(=O)(=O)c2ccc(Cl)cc2)OCCCC[C@H](C)Oc2ccc(NC(=O)CCC(F)(F)F)cc2C1=O,0,x,x,x,x
C/C=C\C=C/C(=O)Nc1cccc(C2=NOC3(C2)C[C@@H](C(N)=O)N(C(=O)/C=C/C=C\C)C3)c1 (stereo partly drawn),x,17,52*,31*,2
O=C(NCCCN1CCCC1)c1ccc2c(c1)N(Cc1ccc(F)cc1)C(=O)c1ccccc1S2=O (stereo not drawn),0,5,4,1,5
O=C(C[C@@H]1CC[C@H](NS(=O)(=O)c2ccc(F)cc2)[C@H](CO)O1)NCc1ccccc1F,0,x,x,x,x
C[C@@H]1CN([C@@H](C)CO)C(=O)c2cccc(NS(=O)(=O)c3ccc(F)cc3)c2O[C@@H]1CN(C)Cc1ccc(Oc2ccccc2)cc1,1,x,x,x,x
COc1cccc2c1C(=O)c1c(O)c3c(c(O)c1C2=O)CC(O)(C(=O)CO)CC3OC1CC(N(C)C)C(O)C(C)O1 (stereo not drawn),3,9,-69,33*,-14
O=C1N[C@H](Cc2ccccc2)COCc2cn(nn2)CC[C@@H]1Cc1cccc(Cl)c1,0,x,x,x,x
Cc1ccc(S(=O)(=O)c2nnn3c2nc(NC2CCN(Cc4ccccc4)CC2)c2ccccc23)cc1C,x,15,15,38*,-2
SMILES,XiGFP reactiv,ABHD5-PLIN5 inh,Rpn11 inh,NadD inh,Rin1-Abl PPI inh
CCOc1ccc(N2C(=O)CS/C2=C(\C(Cl)=C(Cl)Cl)[N+](=O)[O-])cc1,x,5,71*,5,-2
O=C(C[n+]1cc(-c2ccc(Cl)cc2)n2c1CCC2)N1c2ccccc2Sc2ccccc21,0,23*,-26,12,-4
CC(C)C1Nc2ccc(S(N)(=O)=O)cc2C2C=CCC21 (stereo not drawn),x,-5,6,5,-1
CC=Cc1ccc2n(c1=O)C[C@H]1[C@H](CO)[C@@H](C(=O)N[C@@H](C)c3ccccc3)[C@@H]2N1Cc1ccccc1 (mixture of isomers),0,x,x,x,x
CC(=O)O[C@@H]1[C@@]2(C)O[C@H]2CC[C@]23O[C@H]2[C@H](OC3=O)C2=C(C)C(=O)O[C@@]21O,0,23*,2,-1,0
C[C@@H]1CN([C@@H](C)CO)C(=O)c2cc(-c3ccc(C#N)cc3)cnc2O[C@H]1CN(C)Cc1cncnc1,0,x,x,x,x
Cc1cc(Br)ccc1NC(=O)c1sc2ncnc(N3CCN(c4ccccn4)CC3)c2c1C,6,-5,2,30*,-1
COc1ccc(C=CC(=O)c2c(OC)cc(OC)c(OC)c2O)cc1,1,23*,0,-7,-3
CC=Cc1ccc2n(c1=O)C[C@H]1[C@H](CO)[C@@H](C(=O)NCC3CC3)[C@@H]2N1S(=O)(=O)c1cn(C)cn1 (mixture of isomers),0,x,x,x,x
O=C(Nc1cccc(Cl)c1)c1cc(N=Nc2ccc([N+](=O)[O-])cc2Cl)ccc1O,0,-2,x,50*,-1
C[C@H](CO)N1C[C@H](C)[C@@H](CN(C)S(C)(=O)=O)Oc2ncc(C3=CCCCC3)cc2C1=O,-1,x,x,x,x
CN(C)c1ccc2nc3ccc(=O)cc-3sc2c1,5,-9,21,11,14*
COc1cc(/C=C/C(=O)c2ccc(NS(=O)(=O)c3ccc(C)cc3)cc2)ccc1OC(F)F,0,22*,-4,8,2
O=C(c1ccccc1Cl)N1CCNCC1,x,4,-3,-2,1
C#CCOCCOCCOCCNc1nc(N2CCN(C(=O)CCCCCCCCCCNC(=O)[C@H](CCCCN)n3cc(C)nn3)CC2)nc(N2CCN(C(=O)CCCCCCCCCCNC(=O)[C@@H]([C@H](C)CC)n3cc(CCCCCN)nn3)CC2)n1,x,45*,67*,51*,12*
N#C/C(=C\c1ccc(N2CCOCC2)c([N+](=O)[O-])c1)c1nc2ccccc2[nH]1,0,0,1,7,-3
C=CCOc1ccc(/C=C\c2nc(O)c([N+](=O)[O-])c(=O)[nH]2)cc1OC,x,3,1,1,-5
O=C(C1CC1)N1CC(=O)N2[C@H](CO)[C@H](c3ccc(-c4ccccc4F)cc3)[C@H]2C1,0,x,x,x,x
N/C(=N\c1nc(CSc2nc3ccccc3s2)cc(=O)[nH]1)Nc1ccc(F)cc1,35*,1,-4,17,-18
O=C(Cc1ccc(NC(=O)C2CCN(C(=O)CCc3ccccc3)CC2)cc1)Nc1ccc(C(=O)N2CCOCC2)cc1,0,4,2,1,4
NS(=O)(=O)c1ccc2c(c1)C1C=CCC1C(C1CC=CCC1)N2 (stereo not drawn),x,10,-16,39*,3
Cc1nc(NC(=O)CSc2nnc(C3CC3)n2C)sc1C(=O)N(C)C,0,-1,8,1,2
O=C(CN1CCN(C(=O)c2cccs2)CC1)Nc1ccc(Br)cc1,x,-2,-4,-5,-2
O=C(COC(=O)Cn1cnc2ccccc21)Nc1cc2c(cc1Cl)C(=O)c1ccccc1C2=O,0,-4,6,39*,-11
CCN1CCN(Cc2ccc(NC(=O)c3ccc(C)c(NC(=O)C(=O)c4c[nH]c5ccccc45)c3)cc2C(F)(F)F)CC1,0,30*!,11,11,-4
C=C1C(=O)O[C@H]2C[C@]3(C)C([C@@H](OC(=O)/C(C)=C/C)[C@H]12)[C@](C)(O)CC[C@H]3O (stereo partly drawn),0,12,-4,-6,0
COc1ccc(S(=O)(=O)Nc2ccc3c(c2)C(=O)N([C@H](C)CO)C[C@@H](C)[C@H](CN(C)C(=O)Nc2ccccc2)OCCCC[C@H](C)O3)cc1,0,x,x,x,x
